From the RNAGym collection of RNA variant scans (doi:10.1101/gad.245936.114)
Fewer inactive variants are shown than the library holds.

B1: tRNA (parent)
chain: CUCUCGGUAGCCAAGUUGGUUUAAGGCGCAAGACUUUAAUUUAUCACUACGAAAUCUUGAGAUCGGGCGUUCGACUCGCCCCCGGGAGAUUUUUUCCUCGAGCAA

Variants of: B1
Assay: nonsense suppression (GFP-seq) (ratio to wild type); higher = more function; SUP4oc tRNA, yeast GFP reporter sort-seq
Method in brief: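 To measure nonsense suppression, tRNA variants from a library carrying ~3% random mutations were integrated into the yeast genome alongside RFP and a GFP ochre reporter under galactose control. Growth took place in raffinose/galactose medium supplemented with 80 mg/L adenine, followed by sorting into GFP/RFP bins and Illumina sequencing of each bin (phred ≥30). For each variant with ≥100 reads and ≥30 cells, the bin median GFP/RFP values were weighted by its estimated cell share per bin and referenced to the unmutated parent tRNA.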

Variant | nonsense suppression
CUCUCGGUAGCCAAGUUGGUUUAAGGCGCAAGACUUUAAUUUAUCACUACGAAAUCUUGCGAUCGCGCGUUCGACUCGCCCCCGGGAGAUUUUUUCCUCGAGCAA [A60C G66C] | ≤ 0.026
CUCUCGGUAGCCAAGUUGGUUUUAGGCGCAAGACUUUAAUUUAUCACUACGAAAUCUUGAGAUCGGGCGUUCGACUCUCCCCCGGGAGAUUUUUUCCUCGAGCAA [A23U G78U] | 0.0382
CUCUCGGUAGCCAAGUUGGUUUAAUGCGCAAGACUUUAAUUUAUCACUACGAAAUCUUGCGAUCGGGCGUUCGACUCGCCCCCGGGAGAUUUUUUCCUCGAGCAA [G25U A60C] | ≤ 0.026
CUCUCGGUAGCCAAGUUGGAUUAAGGCGCAAGAUUUUAAUUUAUCACUACGAAAUCUUGAGAUCGUGCGUUCGACUCGCCCCCGGGAGAUUUUUUCCUCGAGCAA [U20A C34U G66U] | ≤ 0.026
CUCUCGGUAGCCAAGUUGGUUUACGGCGCAAGACUUUAAUUUAUCACUACGAACUCUUGAGAUCGGGCGUUCGACUCGCCCCCGGGAGAUUUUUUCCUCGAGCAA [A24C A54C] | 0.198
CUCUCGGUAGCCAAGUCGGUUUAGGGCGCAAGACUUUAAUUUAUCACUACGAAAUCUUGAGAUCGGGCGUUCGACUCGCCCCCGGGAGAUUUUUUCCUCGAGCAA [U17C A24G] | 0.0323
CUCUCGGUAGCCUAAUUGGUUUAAGGCGCAAGACUUUAAUUUAUCACUACGAAAUCUUGAGAUCGGGCGUUCUACUCGCCCCCGGGAGAUUUUUUCCUCGAGCAA [A13U G15A G73U] | ≤ 0.026
CUCUCGGUAGCCAAGUUGGUUUAAGGCGCAAGACUUUAAUUUAUCACUACGAAAACUUGAGAUCGGGCGUUCGCCUCGCCCCCGGGAAAUUUUUUCCUCGAGCAA [U55A A74C G88A] | ≤ 0.026
CUCUCGGUAGCCAAGAUGGUUUAAGGCGCAAGACUUUAAUUUAUCACUACGAAUUCUUGAGAUCGGGCGUUCGACUCGCCCCCGGGAGAUUUUUUCCUCGAGCAA [U16A A54U] | 1.06
CUCUCGGUAGCCAAGUUGGUUUAAGGCGCAGGACUUUAAUUUAUCACUACGAAAUCUUGAGAUCGGUCGUUCGGCGCGCCACCGGGAGAUUUUUUCCUCGAGCAA [A31G G67U A74G U76G C81A] | ≤ 0.026
CUCUCGGUAGCCAAGUUGGUUUAAGGCGCAAGACUUUAAUUUAUCACUACGAAUUCUUGAGAUCGGGCGUUCGACUCGUCCCCGGGAGAUUUUUUCCUCGAGCAA [A54U C79U] | 0.571
CUCUCGGUAGCCAAGUCGGUUUAAGGCCCAAGACUUUAAUUUAUCACUACGAAUUCUUGAGAUCGGGCGUUCGACUCGCCCCCGGGAGAUUUUUUCCUCGAGCAA [U17C G28C A54U] | 0.219
CUCUCGGUAGCCAAGUUGGAUUAAGGCGCAAGACUUUAAUUUAUCACUACGAAACCUUGAGAUCGGGCGUUCGACUCGCCCGCGGGAGAUUUUUUCCUCGAGCAA [U20A U55C C82G] | ≤ 0.026
CUCUCGGUAGCCAAGUUGGCUUAAGGCGCAAGACUUUAAUUUAUCACUACGAAAUCUUGAGAUCGGGCGUUCGACUCGUCCCCUGGAGAUUUUUUCCUCGAGCAA [U20C C79U G84U] | ≤ 0.026
CUCUCGGUAGCCAAGUUGGUUUAAGGCGCAAGACUUUAAUUUAUCACUACGAAAUCUAGCGAUCGGGCGUUCGACUCGCCCCCGGGAGAUUUUUUCCUCGAGCAA [U58A A60C] | 0.0508
CUCUCGGUAGCCAACUUGGUUUAAGGCGCAAGACUUUAAUUUAUCACUACGAAAUCUUGAGAUCGGGCGUUCGACUCGCCCCCGGGUGAUUUUUUCCUCGAGCAA [G15C A87U] | ≤ 0.026
CUCUCGGUCGCUAAGUUGGUUUCAGGCGCAAGACUUUAAUUUAUCACUACGAAAUCUUGAGAUCGGGCGUUCGACUCGCCCCCGGGUGAUUUUUUCCUCGAGCAA [A9C C12U A23C A87U] | ≤ 0.026
CUCUCGGUAGCUAAGUUGGUUUAAGGCGCAAGACUUUAAUUUAUCACUACGAAAUCUUGAGAUCGGGCGUUCGACUCUCCCCCCGGAGAUUUUUUCCUCGAGCAA [C12U G78U G84C] | ≤ 0.026
CUCUCGGUGGCCAAGUUGGUUUAAGGCGCAAGACUUUAAUUUAUCACUACGAAUUCUUGAGAUCGGGCGCUCGACUCGCCCCCGGGAGAUUUUUUCCUCGAGCAA [A9G A54U U70C] | ≤ 0.026
CUCUCGGUAGCCAAGUUGGUGUAAGGCGCAGGACUUUAAUUUAUCACUACGAAAUCUUGAGAUCGGGCGUUCGACUCGCCCCCGGGAGAUUUUUUCCUCGAGCAA [U21G A31G] | 0.77
CUCUCGGUAGCCAAGUUGGUUUAAGGCGCAAGACUUUAAUUUAUCACUACGAAAUCUUGAGAUCGGGCGUUCGAGUCGCCCCCGCGAGAUUUUUUCCUCGAGCAA [C75G G85C] | 0.191
CUCUCGGUAGCCAAGUUGGUUUAAGGAGCAAGCCUUUAAUUUAUCACUACGAAAUCUUGAGAUCGUGCGUUCGACUCGCCCCCGGGAGAUUUUUUCCUCGAGCAA [C27A A33C G66U] | ≤ 0.026
CUCGCGGUAGCCAAGUUGGUUUAAGGCGCAAGACUUUAAUUUAUCACUACGAAAUUUUGAGAUCGGGCGUUCGACUCGCCCCCGGGAGAUUUUUUCCUCGAGCAA [U4G C56U] | 0.0355
UUCUCGGUAGCCCAGUUGGUUUAAGGCGCCAGACUUUAAUUUAUCACUACGAAAUCUUGAGAUCGGGCGUUCGACUUGCCCCCGGGAGCUUUUUUCCUCGAGCAA [C1U A13C A30C C77U A89C] | ≤ 0.026
CUCUCGGUAACCAAGUUGGUUUAAGGCGCAAGACUUUAAUUUAUCACUACGAAAUCUUGAGAUCGGGCGUUCGACUCGCCCCCGUGAGAUUUUUUCCUCGAGCAA [G10A G85U] | ≤ 0.026
CGCUCGGUAGCCAAGUUGGUUUUAGGCGCAAGACUUUAAUUUAUCACUACGAAAUCUUGAGAUCGGGCGUUCGACUCGCCCCCGGGAGAUUUUUUCCUCGAGCAA [U2G A23U] | ≤ 0.026
CUCUCGGUGGCCAACUUGGUUUAAGGCGCAAGACUUUAAUUUAUCACUACGAAAUCUUGAGAUCGGGCGUUCGACUCGCCCCCGGGAGAUUUUUUCCUCGAGCAA [A9G G15C] | 0.173
